Results on 2 compounds are retold here after ChEMBL document CHEMBL1138525 (J Med Chem, 2009).

Structures are written as SMILES. Active and inactive are the calls of the source. No cut-off for these calls is given here.

The target of test [1] is T1, P2Y purinoceptor 2 (Homo sapiens, UniProt P41231). Briefly: Agonist activity at N-terminal HA epitope-tagged human P2Y2 receptor expressed in human 1321N1 cells assessed as increase in intracellular calcium level at 100 µM. (In general: A change in cytosolic calcium serves as a functional read-out for many receptors and channels.)
The target of test [2] is T1, P2Y purinoceptor 2. The test can be described thus: Agonist activity at N-terminal HA epitope-tagged wild type 4 human P2Y2 receptor expressed in human 1321N1 cells assessed as increase in intracellular calcium level relative to carbachol. The test is classed as functional, cell-based. The method, boiled down: (§1)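 Retrovirally transduced stable 1321N1 astrocytoma lines (wild-type lines of differing expression, or mutants) in suspension, loaded with Oregon Green BAPTA-1/AM for 1 h at room temperature. Cells were plated at 150000 per well in Krebs-HEPES pH 7.4 and held 20 min at 28 °C in the dark. Agonist was then injected, with fluorescence read at ex 485/em 520 nm for 60 × 0.4 s.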

Test [3] has as its system P2Y purinoceptor 2 (Homo sapiens), P41231 [Y198A]. The test can be described thus: Agonist activity at N-terminal HA epitope-tagged human P2Y2 receptor Y198A mutant expressed in human 1321N1 cells assessed as increase in intracellular calcium level relative to carbachol. The test is classed as functional, cell-based. The method, boiled down:
as §1

The subject of test [4] is P2Y purinoceptor 2 (Homo sapiens), P41231 [R194H]. Briefly: Agonist activity at N-terminal HA epitope-tagged human P2Y2 receptor R194H mutant expressed in human 1321N1 cells assessed as increase in intracellular calcium level relative to carbachol. The test is classed as functional, cell-based. The gist of the method: as §1
Test [5] has as its system P2Y purinoceptor 2 (Homo sapiens), P41231 [R177A]. Briefly: Agonist activity at N-terminal HA epitope-tagged human P2Y2 receptor R177A mutant expressed in human 1321N1 cells assessed as increase in intracellular calcium level relative to carbachol. The test is classed as functional, cell-based. The gist of the method:
as §1

Test [6] deals with T1, P2Y purinoceptor 2. Briefly: Agonist activity at N-terminal HA epitope-tagged wild type 3 human P2Y2 receptor expressed in human 1321N1 cells assessed as increase in intracellular calcium level relative to carbachol. The test is classed as functional, cell-based. The method, boiled down: as §1
For test [7], the system named is P2Y purinoceptor 2 (Homo sapiens), P41231 [R180A]. The test can be described thus: Agonist activity at N-terminal HA epitope-tagged human P2Y2 receptor R180A mutant expressed in human 1321N1 cells assessed as increase in intracellular calcium level relative to carbachol. The test is classed as functional, cell-based. The method, boiled down:
as §1

Test [8] deals with P2Y purinoceptor 2 (Homo sapiens), P41231 [R272A]. The test can be described thus: Agonist activity at N-terminal HA epitope-tagged human P2Y2 receptor R272A mutant expressed in human 1321N1 cells assessed as increase in intracellular calcium level up to 300 uM relative to carbachol. The test is classed as functional, cell-based. The method, boiled down: as §1
The test system of test [9] is P2Y purinoceptor 2 (Homo sapiens), P41231 [C278S]. Briefly: Agonist activity at N-terminal HA epitope-tagged human P2Y2 receptor C278S mutant expressed in human 1321N1 cells assessed as increase in intracellular calcium level relative to carbachol. The test is classed as functional, cell-based. The method, boiled down: as §1
Test [10] has as its system P2Y purinoceptor 2 (Homo sapiens), P41231 [S296A]. The test can be described thus: Agonist activity at N-terminal HA epitope-tagged human P2Y2 receptor S296A mutant expressed in human 1321N1 cells assessed as increase in intracellular calcium level relative to carbachol. The test is classed as functional, cell-based. The gist of the method: as §1
For test [11], the system named is P2Y purinoceptor 2 (Homo sapiens), P41231 [R177A,R180A]. The test can be described thus: Agonist activity at N-terminal HA epitope-tagged human P2Y2 receptor R177A_R180A double mutant expressed in human 1321N1 cells assessed as increase in intracellular calcium level relative to carbachol. The test is classed as functional, cell-based. The gist of the method:
as §1

For test [12], the system named is P2Y purinoceptor 2 (Homo sapiens), P41231 [Y118A]. The test can be described thus: Agonist activity at N-terminal HA epitope-tagged human P2Y2 receptor Y118A mutant expressed in human 1321N1 cells assessed as increase in intracellular calcium level relative to carbachol. The test is classed as functional, cell-based. The method, boiled down: as §1
The subject of test [13] is P2Y purinoceptor 2 (Homo sapiens), P41231 [Y114A]. The test can be described thus: Agonist activity at N-terminal HA epitope-tagged human P2Y2 receptor Y114A mutant expressed in human 1321N1 cells assessed as increase in intracellular calcium level relative to carbachol. The test is classed as functional, cell-based. The method, boiled down: as §1

T1 sequence (P41231 whole entry): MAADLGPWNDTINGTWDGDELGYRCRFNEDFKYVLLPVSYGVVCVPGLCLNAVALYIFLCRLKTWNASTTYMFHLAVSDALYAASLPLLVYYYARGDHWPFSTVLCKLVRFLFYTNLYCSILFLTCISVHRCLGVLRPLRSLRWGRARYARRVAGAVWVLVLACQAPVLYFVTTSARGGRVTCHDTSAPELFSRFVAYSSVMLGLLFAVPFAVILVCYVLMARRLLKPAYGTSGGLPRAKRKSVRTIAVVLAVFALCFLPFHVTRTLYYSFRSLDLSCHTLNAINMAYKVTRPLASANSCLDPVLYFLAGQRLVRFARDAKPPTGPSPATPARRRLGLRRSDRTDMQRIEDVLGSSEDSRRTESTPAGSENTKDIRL
Sequence of P2Y purinoceptor 2 (Homo sapiens), P41231 [C278S] (P41231 whole entry C278S): as the sequence (P41231 whole entry) above, with C278S counted along it
Sequence of P2Y purinoceptor 2 (Homo sapiens), P41231 [S296A] (P41231 whole entry S296A): as the sequence (P41231 whole entry) above, with S296A counted along it
Sequence of P2Y purinoceptor 2 (Homo sapiens), P41231 [R272A] (P41231 whole entry R272A): as the sequence (P41231 whole entry) above, with R272A counted along it
Sequence of P2Y purinoceptor 2 (Homo sapiens), P41231 [Y198A] (P41231 whole entry Y198A): as the sequence (P41231 whole entry) above, with Y198A counted along it
Sequence of P2Y purinoceptor 2 (Homo sapiens), P41231 [Y118A] (P41231 whole entry Y118A): as the sequence (P41231 whole entry) above, with Y118A counted along it
Sequence of P2Y purinoceptor 2 (Homo sapiens), P41231 [R180A] (P41231 whole entry R180A): as the sequence (P41231 whole entry) above, with R180A counted along it
Sequence of P2Y purinoceptor 2 (Homo sapiens), P41231 [R177A,R180A] (P41231 whole entry R177A/R180A): as the sequence (P41231 whole entry) above, with R177A, R180A counted along it
Sequence of P2Y purinoceptor 2 (Homo sapiens), P41231 [Y114A] (P41231 whole entry Y114A): as the sequence (P41231 whole entry) above, with Y114A counted along it
Sequence of P2Y purinoceptor 2 (Homo sapiens), P41231 [R194H] (P41231 whole entry R194H): as the sequence (P41231 whole entry) above, with R194H counted along it
Sequence of P2Y purinoceptor 2 (Homo sapiens), P41231 [R177A] (P41231 whole entry R177A): as the sequence (P41231 whole entry) above, with R177A counted along it

For `C[N+](C)(C)CCOC(N)=O`, the result at P2Y purinoceptor 2 [1] was Active.
`O=c1ccn([C@@H]2O[C@H](COP(=O)(O)OP(=O)(O)OP(=O)(O)OP(=O)(O)OC[C@H]3O[C@@H](n4ccc(=O)[nH]c4=O)[C@H](O)[C@@H]3O)[C@@H](O)[C@H]2O)c(=O)[nH]1`: the Efficacy on P2Y purinoceptor 2 [2] stood at 98%; in test [3], 127%; in test [4], 85%; in [5], 102%; at P2Y purinoceptor 2 [6] it was 60%; in test [7], 72%. In addition, the Efficacy turned out to be 5% in [10], 101% in test [11], 25% in [12] and 142% in [13]. Moreover, the Efficacy entry in test [8] and in test [9] was “inactive” each time.
